Measurements as given in ChEMBL document CHEMBL4689842, “EUbOPEN Chemogenomics Library wave 1” (2021).
Where “and” joins values, the source holds several entries; their conditions need not be identical. Identical values can stand only once.

System: HEK-293T
Assay: Multiplex assay against HEK293T;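 for Population Tubulin-Different-Phenotype (%): share of the cells with healthy nuclei that show this phenotype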
Format: toxicity, cell-based
Settings: human
Summary of the method: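 Imaging took place on a CQ1 microscope at 37°C and 5% CO2 once compound had been added to live cells stained at seeding with Hoechst33342, BioTracker Green Microtubule Cytoskeleton Dye, MitoTracker Red and Annexin V Alexa Fluor 680. CellPathfinder machine-learning gating classed cells as Hoechst high-intensity objects or normal cells, classed normal cells as having healthy, pyknosed or fragmented nuclei, and classed pyknosed cells as mitotic or apoptotic. Tubulin, mitochondrial-mass and membrane-permeability phenotypes are per cents of the healthy-nucleus cells.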

[1] = 12 h, 1 µM, compound concentration 1 uM, replicate 1
[2] = 12 h, 1 µM, compound concentration 1 uM, replicate 2
[3] = 12 h, 10 µM, compound concentration 10 uM, replicate 1
[4] = 12 h, 10 µM, compound concentration 10 uM, replicate 2
[5] = 24 h, 1 µM, compound concentration 1 uM, replicate 1
[6] = 24 h, 1 µM, compound concentration 1 uM, replicate 2
[7] = 24 h, 10 µM, compound concentration 10 uM, replicate 1
[8] = 24 h, 10 µM, compound concentration 10 uM, replicate 2
[9] = 48 h, 1 µM, compound concentration 1 uM, replicate 1
[10] = 48 h, 1 µM, compound concentration 1 uM, replicate 2
[11] = 48 h, 10 µM, compound concentration 10 uM, replicate 1
[12] = 48 h, 10 µM, compound concentration 10 uM, replicate 2

CNC(=O)c1ccc(Nc2ncc(C(F)(F)F)c(NCc3nccnc3N(C)S(C)(=O)=O)n2)cc1 [DEFACTINIB]
Population Apoptotic (%) [1]: 27% | Population Fragmented Nuclei (%) [1]: 14% and 16% | Population Healthy Nuclei (%) [1]: 72% and 59% | Population Hoechst High Intensity Objects (%) [1]: 11% and 18% | Population Membrane Permeable-Phenotype (%) [1]: 4% and 6% | Population Mitochondria Different-Phenotype (%) [1]: 6% and 8% | Population Mitotic Cells (%) [1]: 72% and 74% | Population Normal (%) [1]: 88% and 81% | Population Pyknosed Nuclei (%) [1]: 13% and 24% | Total Cell Count [1]: 689 and 588 | Population Apoptotic (%) [2]: 25% and 12% | Population Fragmented Nuclei (%) [2]: 9% and 3% | Population Healthy Nuclei (%) [2]: 84% and 92% | Population Hoechst High Intensity Objects (%) [2]: 3% | Population Membrane Permeable-Phenotype (%) [2]: 2% and 3% | Population Mitochondria Different-Phenotype (%) [2]: 10% and 19% | Population Mitotic Cells (%) [2]: 75% and 87% | Population Normal (%) [2]: 96% | Population Pyknosed Nuclei (%) [2]: 6% and 3% | Total Cell Count [2]: 1140 and 1057 | Population Apoptotic (%) [3]: 27% | Population Fragmented Nuclei (%) [3]: 17% and 16% | Population Healthy Nuclei (%) [3]: 62% and 66% | Population Hoechst High Intensity Objects (%) [3]: 11% and 13% | Population Membrane Permeable-Phenotype (%) [3]: 7% and 4% | Population Mitochondria Different-Phenotype (%) [3]: 12% and 5% | Population Mitotic Cells (%) [3]: 72% | Population Normal (%) [3]: 88% and 86% | Population Pyknosed Nuclei (%) [3]: 20% and 17% | Total Cell Count [3]: 704 and 581 | Population Fragmented Nuclei (%) [4]: 3% and 7% | Population Healthy Nuclei (%) [4]: 90% and 87% | Population Hoechst High Intensity Objects (%) [4]: 5% and 2% | Population Membrane Permeable-Phenotype (%) [4]: 6% and 1% | Population Mitochondria Different-Phenotype (%) [4]: 21% and 10% | Population Mitotic Cells (%) [4]: 78% and 96% | Population Normal (%) [4]: 94% and 97% | Population Pyknosed Nuclei (%) [4]: 6% and 4% | Total Cell Count [4]: 770 and 1490 | Population Apoptotic (%) [5]: 23% and 19% | Population Fragmented Nuclei (%) [5]: 15% and 17% | Population Healthy Nuclei (%) [5]: 77% and 62% | Population Hoechst High Intensity Objects (%) [5]: 6% and 14% | Population Membrane Permeable-Phenotype (%) [5]: 6% | Population Mitochondria Different-Phenotype (%) [5]: 4% and 12% | Population Mitotic Cells (%) [5]: 76% and 80% | Population Normal (%) [5]: 93% and 85% | Population Pyknosed Nuclei (%) [5]: 7% and 19% | Population Tubulin-Different-Phenotype (%) [5]: 10% and 26% | Total Cell Count [5]: 751 and 618 | Population Apoptotic (%) [6]: 14% and 11% | Population Healthy Nuclei (%) [6]: 74% and 91% | Population Hoechst High Intensity Objects (%) [6]: 3% and 5% | Population Membrane Permeable-Phenotype (%) [6]: 3% | Population Mitotic Cells (%) [6]: 85% and 88% | Population Normal (%) [6]: 96% and 94% | Population Pyknosed Nuclei (%) [6]: 3% and 2% | Total Cell Count [6]: 1868 and 1334 | Population Apoptotic (%) [7]: 33% and 18% | Population Fragmented Nuclei (%) [7]: 16% and 15% | Population Healthy Nuclei (%) [7]: 66% and 78% | Population Hoechst High Intensity Objects (%) [7]: 11% and 7% | Population Membrane Permeable-Phenotype (%) [7]: 6% and 4% | Population Mitotic Cells (%) [7]: 66% and 81% | Population Normal (%) [7]: 88% and 92% | Population Tubulin-Different-Phenotype (%) [7]: 24% and 11% | Total Cell Count [7]: 732 and 672 | Population Healthy Nuclei (%) [8]: 90% and 75% | Population Hoechst High Intensity Objects (%) [8]: 3% | Population Membrane Permeable-Phenotype (%) [8]: 8% and 3% | Population Mitotic Cells (%) [8]: 71% and 92% | Population Normal (%) [8]: 96% | Population Pyknosed Nuclei (%) [8]: 4% and 2% | Total Cell Count [8]: 961 and 2290

Cc1ccccc1C(c1ccccc1C)N1C2CCC1CC(O)(c1ccccc1)C2 (configuration not stated)
Population Apoptotic (%) [1]: 48% | Population Healthy Nuclei (%) [1]: 40% | Population Mitotic Cells (%) [1]: 51% | Population Normal (%) [1]: 82% | Population Pyknosed Nuclei (%) [1]: 48% | Total Cell Count [1]: 233 | Population Apoptotic (%) [2]: 13% | Population Healthy Nuclei (%) [2]: 39% | Population Mitotic Cells (%) [2]: 86% | Population Normal (%) [2]: 94% | Population Pyknosed Nuclei (%) [2]: 55% | Total Cell Count [2]: 261 | Population Apoptotic (%) [3]: 53% | Population Healthy Nuclei (%) [3]: 36% | Population Mitotic Cells (%) [3]: 46% | Population Normal (%) [3]: 88% | Population Pyknosed Nuclei (%) [3]: 54% | Total Cell Count [3]: 350 | Population Healthy Nuclei (%) [4]: 26% | Population Mitotic Cells (%) [4]: 78% | Population Normal (%) [4]: 96% | Population Pyknosed Nuclei (%) [4]: 69% | Total Cell Count [4]: 210 | Population Apoptotic (%) [5]: 43% | Population Healthy Nuclei (%) [5]: 45% | Population Mitotic Cells (%) [5]: 56% | Population Normal (%) [5]: 82% | Population Pyknosed Nuclei (%) [5]: 40% | Total Cell Count [5]: 254 | Population Apoptotic (%) [6]: 13% | Population Healthy Nuclei (%) [6]: 61% | Population Mitotic Cells (%) [6]: 86% | Population Normal (%) [6]: 98% | Population Pyknosed Nuclei (%) [6]: 32% | Total Cell Count [6]: 355 | Population Apoptotic (%) [7]: 49% | Population Healthy Nuclei (%) [7]: 42% | Population Mitotic Cells (%) [7]: 50% | Population Normal (%) [7]: 91% | Population Pyknosed Nuclei (%) [7]: 48% | Total Cell Count [7]: 339 | Population Healthy Nuclei (%) [8]: 43% | Population Mitotic Cells (%) [8]: 68% | Population Normal (%) [8]: 95% | Population Pyknosed Nuclei (%) [8]: 53% | Total Cell Count [8]: 229 | Population Healthy Nuclei (%) [9]: 49% | Population Mitotic Cells (%) [9]: 68% | Population Normal (%) [9]: 87% | Population Pyknosed Nuclei (%) [9]: 28% | Total Cell Count [9]: 301 | Population Healthy Nuclei (%) [10]: 85% | Population Mitotic Cells (%) [10]: 87% | Population Normal (%) [10]: 98% | Population Pyknosed Nuclei (%) [10]: 10% | Total Cell Count [10]: 568 | Population Apoptotic (%) [11]: 50% | Population Healthy Nuclei (%) [11]: 45% | Population Mitotic Cells (%) [11]: 49% | Population Normal (%) [11]: 91% | Population Pyknosed Nuclei (%) [11]: 42% | Total Cell Count [11]: 372 | Population Apoptotic (%) [12]: 23% | Population Healthy Nuclei (%) [12]: 72% | Population Mitotic Cells (%) [12]: 76% | Population Normal (%) [12]: 97% | Population Pyknosed Nuclei (%) [12]: 24% | Total Cell Count [12]: 302
